Measurements taken from paper PMC6323139 (Bioorganic & medicinal chemistry, 2017).
“Also recorded” adds a separate entry of the source.

What was measured:
Type in all cases: biochemical
[1] = target: T1, MIF (Homo sapiens, UniProt P14174); test: Preincubation assay; settings: for Reversibility of inhibition: concluded from preincubation and dilution experiments; for Change in IC50 between preincubation times: preincubated with MIF (340 nM) for 2 or 40 min, inhibitor 125–0 μM
T1 sequence (P14174 2-115 limits assumed): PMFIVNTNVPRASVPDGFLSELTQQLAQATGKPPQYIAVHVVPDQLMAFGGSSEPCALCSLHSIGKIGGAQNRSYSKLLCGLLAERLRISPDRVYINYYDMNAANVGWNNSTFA
Summary of the method: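 His-tagged MIF (340 nM final, in boric acid pH 6.2) was preincubated 2 or 40 min with test compound (125–0 µM, 1.6-fold series, 5% DMSO). 0.5 mM 4-HPP (equilibrated overnight in ammonium acetate pH 6.0) was added, A306 followed, and IC50 curves made. For dilution, 34 µM MIF plus 125 µM compound was diluted 100-fold into 4-HPP/boric acid, with a DMSO-only control and absorbance tracked.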

[2] = target: T1, MIF; test: Dilution experiment; settings: MIF 34 μM with 125 μM inhibitor, diluted 100x in substrate solution
Summary of the method: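 Recombinant His-tagged MIF, purified on His-Trap resin, was premixed at 34 µM with 125 µM test compound in 5% DMSO. The mix was diluted 100-fold into boric acid containing 0.5 mM 4-HPP. The 4-HPP stock was made in 50 mM ammonium acetate pH 6.0 and equilibrated overnight at room temperature. Enol-borate absorbance at 306 nm was plotted against time. The control used 5% DMSO without inhibitor.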

[3] = target: T1, MIF; test: Enzyme kinetic evaluation at increasing 4-HPP concentrations; settings: concluded from Vmax app. and Khalf app.
Summary of the method: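 Initial velocities were taken from the linear slope of absorbance at 306 nm. Conditions were His-tagged recombinant MIF at 340 nM in boric acid pH 6.2, with 4-HPP at 0–2.56 mM (1.25× dilutions) and test compound at 0, 6.25 or 12.5 µM in 5% DMSO. Velocity versus substrate was fitted to an allosteric sigmoidal model, giving Vmax app., Hill slope and Kprime app. Khalf app. was calculated from Kprime and the Hill slope.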

Reversibility of inhibition [1] | Compound | Change in IC50 between preincubation times [1] | MIF enzyme activity after dilution of the enzyme-inhibitor mixture [2] | Mechanism of inhibition (competition with substrate 4-HPP) [3]
reversible inhibitors | Cc1ccc2c(c1)OC(N)=C1C(=O)N(CCc3c[nH]c4ccccc34)C(=O)CC12 (stereo not drawn) [Compound 17] | No difference in IC50 | – | –
reversible inhibitors | CCCCCCCCCCCCN1C(=O)CC2C(=C(N)Oc3ccccc32)C1=O (stereo not drawn) [Compound 10] | No difference in IC50; also recorded: No significant change in IC50 value | activity of MIF could be recovered after dilution; also recorded: Diluting the inhibitor recovered the enzyme activity | no direct competition between the substrate 4-HPP and the inhibitor; also recorded: does not bind in direct competition with the substrate 4-HPP
